Data reported in ChEMBL document CHEMBL1781954, “Synthesis and antitumor activity of novel pyrido[2,3-d][1,2,4]triazolo[4,3-a]pyrimidin-5-one derivatives” (Eur J Med Chem, 2011).
≈ marks a conversion by molar mass, not a printed value.

Test system: MCF7
Experiment: Cytotoxicity against human MCF7 cells assessed as inhibition of cell viability after 48 hrs by Sulforhodamine B assay
Assay type: functional, cell-based
Settings: MCF7, 48 h
In short: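 MCF7 cells seeded at 10⁴ cells/well and left 24 h to attach. Compounds in DMSO diluted with saline were added at 0, 1, 2.5, 5 and 10 (triplicate wells per dose). After 48 h at 37 °C in 5% CO₂, cells were fixed with trichloroacetic acid and stained 30 min with 0.4% SRB in 1% acetic acid. Bound dye was recovered in Tris-EDTA and read on an ELISA reader. IC50 was taken from surviving fraction versus concentration curves.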

| Structure (SMILES) | IC50 [µg/mL] |
| --- | --- |
| Nc1n[nH]c2nc3nc(-c4ccccc4)cc(-c4ccc(Cl)cc4)c3c(=O)n12 | 3.74 (≈ 9.62 µM) |
| O=c1c2c(-c3ccc(Cl)cc3)cc(-c3ccccc3)nc2nc2[nH]ncn12 | 21.6 (≈ 57.8 µM) |
| O=c1[nH][nH]c2nc3nc(-c4ccccc4)cc(-c4ccc(Cl)cc4)c3c(=O)n12 | 24.3 (≈ 62.3 µM) |
| Cc1n[nH]c2nc3nc(-c4ccccc4)cc(-c4ccc(Cl)cc4)c3c(=O)n12 | > 50 |
| CCSc1n[nH]c2nc3nc(-c4ccccc4)cc(-c4ccc(Cl)cc4)c3c(=O)n12 | 5.2 (≈ 12 µM) |
| O=c1c2c(-c3ccc(Cl)cc3)cc(-c3ccccc3)nc2nc2[nH][nH]c(=S)n12 | 6.78 (≈ 16.7 µM) |
| O=c1c2c(-c3ccc(Cl)cc3)cc(-c3ccccc3)nc2nc2[nH]nc(-c3ccccc3)n12 | 9.22 (≈ 20.5 µM) |
| O=c1c2c(-c3ccc(Cl)cc3)cc(-c3ccccc3)nc2nc2[nH]nc(CCl)n12 | 11.7 (≈ 27.7 µM) |
| O=c1c2c(-c3ccc(Cl)cc3)cc(-c3ccccc3)nc2nc2[nH]nc(SCc3ccccc3)n12 | 12.6 (≈ 25.4 µM) |
| CCOC(=O)CSc1n[nH]c2nc3nc(-c4ccccc4)cc(-c4ccc(Cl)cc4)c3c(=O)n12 | 4.5 (≈ 9.15 µM) |
| Cc1ccc(-c2n[nH]c3nc4nc(-c5ccccc5)cc(-c5ccc(Cl)cc5)c4c(=O)n23)cc1 | 9.07 (≈ 19.6 µM) |
| O=c1[nH]c(=S)[nH]c2nc(-c3ccccc3)cc(-c3ccc(Cl)cc3)c12 | 5.11 (≈ 14 µM) |
| CCc1n[nH]c2nc3nc(-c4ccccc4)cc(-c4ccc(Cl)cc4)c3c(=O)n12 | 14 (≈ 34.8 µM) |
| CSc1n[nH]c2nc3nc(-c4ccccc4)cc(-c4ccc(Cl)cc4)c3c(=O)n12 | 3.89 (≈ 9.26 µM) |
